The subject of test [1] is Streptococcus pyogenes. In words: Inhibition of Streptococcus pyogenes His-tagged IdeS expressed in Escherichia coli BL21 using IgG1 as substrate at 30 mM incubated for 15 mins prior to substrate addition measured after 20 mins. The method in brief:
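IdeS with tag removed (TEV cleavage, Ni2+ and size-exclusion repurification), stored in PBS. Enzyme preincubated 15 min at room temp with analogue (30 mM stock in 50% DMSO/phosphate pH 7.4) before adding human IgG1. Final IdeS 0.8 μM, analogue at 4.8×10^3 molar excess. 20 min at 37 °C, stopped with iodoacetamide. Triplicates, PBS-for-IdeS controls. Read by SPR as fraction of active IdeS from an IdeS standard curve.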

Test [2] addresses T1, Streptopain (Streptococcus pyogenes) (UniProt P0C0J0).
T1 sequence (whole entry): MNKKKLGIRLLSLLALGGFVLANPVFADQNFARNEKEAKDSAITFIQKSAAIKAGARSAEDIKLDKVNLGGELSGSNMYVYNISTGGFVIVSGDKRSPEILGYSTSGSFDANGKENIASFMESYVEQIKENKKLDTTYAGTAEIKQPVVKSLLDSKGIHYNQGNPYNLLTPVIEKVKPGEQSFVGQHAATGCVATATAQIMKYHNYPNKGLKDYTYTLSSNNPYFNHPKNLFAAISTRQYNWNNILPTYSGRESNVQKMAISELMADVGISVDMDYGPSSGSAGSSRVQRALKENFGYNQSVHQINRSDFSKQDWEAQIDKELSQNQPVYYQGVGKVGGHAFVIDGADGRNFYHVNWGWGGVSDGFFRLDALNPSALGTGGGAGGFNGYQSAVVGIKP
The experiment in a line: Inhibition of Streptococcus pyogenes 5448 SpeB using n-bezoyl-proline-phenylalanine-arginine-p-nitroanilide hydrochloride as substrate at 30 mM incubated for 15 mins prior to substrate addition measured after 30 mins by colorimetry. The method in brief: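 SpeB purified from S. pyogenes 5448 culture supernatant (ammonium sulfate precipitation, ion exchange), activated with 2 mM DTT 30 min at 37 °C. Activated enzyme preincubated 15 min at room temperature with analogue (30 mM stock in 50% DMSO/phosphate pH 7.4; 4.8×10^3 molar excess over 0.28 μM final SpeB). Then 1 mM BPFA substrate in 0.1 M phosphate pH 6 added; OD405 change recorded. Activity expressed relative to uninhibited enzyme.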

Test [3] concerns Streptococcus pyogenes. In words: Inhibition of Streptococcus pyogenes His-tagged IdeS expressed in Escherichia coli BL21 using IgG1 as substrate at 30 mM incubated for 15 mins prior to substrate addition measured after 20 mins by SDS-PAGE analysis. The method in brief:
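Tag-free IdeS (TEV-cleaved, repurified) preincubated 15 min at room temp with peptide or analogue (30 mM stock in 50% DMSO/phosphate pH 7.4), then IgG1 substrate added. Final IdeS 0.8 μM with 4.8×10^3 molar excess of compound. 20 min at 37 °C, quenched with iodoacetamide, IgG cleavage products detected by SDS-PAGE. Triplicates plus enzyme-free controls.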

A further test concerns the target T2, Papain (Carica papaya) (UniProt P00784).
T2 sequence (whole entry): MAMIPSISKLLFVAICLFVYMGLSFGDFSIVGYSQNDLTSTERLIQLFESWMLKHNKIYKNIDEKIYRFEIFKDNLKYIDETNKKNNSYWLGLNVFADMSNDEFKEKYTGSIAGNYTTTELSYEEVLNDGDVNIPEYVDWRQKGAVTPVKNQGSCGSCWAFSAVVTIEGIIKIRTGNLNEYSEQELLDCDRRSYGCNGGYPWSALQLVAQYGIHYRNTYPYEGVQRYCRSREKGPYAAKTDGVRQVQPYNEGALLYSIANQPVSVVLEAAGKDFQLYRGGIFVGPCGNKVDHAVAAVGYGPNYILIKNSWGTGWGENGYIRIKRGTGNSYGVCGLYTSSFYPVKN
The experiment in a line: Inhibition of papaya papain using Nalpa-benzoyl-DL-arginine 4-nitroanilide hydrochloride as substrate at 30 mM incubated for 10 mins prior to substrate addition measured after 2 hrs by colorimetry. The method in brief:
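Papain in pH 6.2 phosphate buffer with 1.23 mM EDTA and 1.23 mM DTT, preincubated 10 min at room temp with compound (30 mM stock in 50% DMSO/phosphate pH 6.2). Final papain 0.9 μM, compound at 4.8×10^3 molar excess. Substrate added from 100 mM DMSO stock, 2 h at 37 °C, stopped with acetic acid, Abs405 read. Duplicates on two occasions. Activity relative to no-inhibitor control.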

Test [4] is described as follows: Inhibition of Streptococcus pyogenes His-tagged IdeS expressed in Escherichia coli BL21 using IgG1 as substrate by SDS-PAGE analysis. The method in brief:
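Ki by competitive-inhibition fit of initial velocities. 2 μM IdeS with repurified polyclonal IgG at 150, 100, 50, 20 or 10 μM, inhibitor at 5, 2, 0.5 mM or 5, 2.5, 1 mM. Initial cleavage read by non-reducing SDS-PAGE densitometry of IgG, single-cleaved IgG, F(ab')2 and 1/2Fc bands, weighted by mass.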

Test [5] in a line: Selectivity ratio of Ki for Streptococcus pyogenes IdeS to Ki for papaya papain.

The source made the active and inactive calls. The calls are words filed in the database; no cut-off is given here. Where a SMILES comes first, the peptide text is derived from it.

As to `CC(C)C[C@H](NC(=O)[C@@H](N)CC(C)C)C(=O)N1CCC[C@@H](NCC(N)=O)C1`, the inhibition entry in the test on Streptococcus pyogenes [1] is “Active”. In test [2], the inhibition entry was “inactive”.

Take `CC(C)C[C@H](N)C(=O)NCC(=O)NCC(=O)N1CCC[C@H]1C(=O)O` (H-LGGP-OH): the inhibition result in the test on Streptococcus pyogenes [1] was “Active”. For the same compound, the inhibition entry in the test with Streptococcus pyogenes [3] is “inactive”.

With `CC(C)C[C@H](N)C(=O)N1CCC[C@@H](NCC(=O)N2CCC[C@H]2C(N)=O)C1`, the inhibition result in the test with Streptococcus pyogenes [1] was “Active”. Besides, the inhibition entry in test [2] is “inactive”.

Turning to `CCN(CC(N)=O)[C@H]1CCCN(C(=O)[C@H](CC(C)C)NC(=O)[C@@H](N)CC(C)C)C1`, the inhibition entry (with Streptococcus pyogenes [1]; in test [2]) was “Active” throughout.

On to H-PELLGGPS-OH, for which, in the test on Streptococcus pyogenes [3], the inhibition entry is “inactive”.

Take `CC(C)C[C@H](N)C(=O)NCC(=O)N1CCC[C@@H](N2CCC[C@H]2C(N)=O)C1`: the inhibition result (with Streptococcus pyogenes [1]; at Papain (Carica papaya); in test [2]) was “Active” each time.

`NCC(=O)NCC(=O)N1CCC[C@H]1C(=O)N[C@@H](CO)C(=O)O` (H-GGPS-OH): the inhibition result in the test with Streptococcus pyogenes [3] is “inactive”.

Regarding `NC(=O)CN[C@@H]1CCCNC1`, the inhibition entry in the test on Streptococcus pyogenes [1] is “Active”. In addition, the inhibition result (at Papain (Carica papaya); in test [2]) was “inactive” each time.

Regarding `NC(=O)CN[C@H]1CCCNC1`, the inhibition result in the test on Streptococcus pyogenes [1] is “Active”. Moreover, in test [4], affinity was put at a Ki of 6.7 mM. For the same compound, the inhibition result (at Papain (Carica papaya); in test [2]) was “inactive” each time. For the same compound, in test [5], the Ratio Ki stood at 16.

With H-ELLGG-OH, the inhibition entry in the test with Streptococcus pyogenes [3] is “inactive”.

In the case of `NCC(=O)NCC(=O)O` (H-Gly-Gly-OH), the inhibition result in the test on Streptococcus pyogenes [1] was “Active”. In addition, the inhibition result in the test with Streptococcus pyogenes [3] is “inactive”.

Regarding `NCC(=O)N1CCC[C@H](N2CCC[C@H]2C(N)=O)C1`, the inhibition result in the test on Streptococcus pyogenes [1] is “Active”.

With `CC(C)C[C@H](N)C(=O)N1CCC[C@H](NCC(=O)N2CCC[C@H]2C(N)=O)C1`, the inhibition result with Streptococcus pyogenes [1] and at Papain (Carica papaya) was “Active” in each case. Moreover, the inhibition result in test [2] was “inactive”.

`CC(C)C[C@H](N)C(=O)N1CCC[C@@H](NCC(N)=O)C1`: the inhibition result in the test with Streptococcus pyogenes [1] is “Active”. The compound also yielded a Ki in test [4] of 5.7 mM. The inhibition result (at Papain (Carica papaya); in test [2]) was “inactive” throughout. Besides, the Ratio Ki in test [5] was 16.

For `NCC(=O)N1CCC[C@@H](N2CCC[C@H]2C(N)=O)C1`, the inhibition entry with Streptococcus pyogenes [1] is “Active”.

As to `NC(=O)[C@@H]1CCCN1C(=O)CN[C@H]1CCCNC1`, in the test with Streptococcus pyogenes [1], the inhibition result was “Active”.

As for `CC(C)C[C@H](NC(=O)[C@@H](N)CC(C)C)C(=O)N1CCC[C@H](NCC(N)=O)C1`, in the test with Streptococcus pyogenes [1], the inhibition entry is “Active”. Also, the inhibition result in test [2] was “inactive”.

In the case of `CC(C)[C@H](NC(=O)[C@H](CO)NC(=O)[C@@H]1CCCN1C(=O)CN)C(=O)O` (H-GPSV-OH), the inhibition result with Streptococcus pyogenes [3] is “inactive”.

For the compound `NC(=O)[C@@H]1CCCN1C(=O)CN[C@@H]1CCCNC1`, the inhibition result with Streptococcus pyogenes [1] and on Papain (Carica papaya) was “Active” in each case.

Turning to `CC(C)C[C@H](NC(=O)[C@@H](N)CC(C)C)C(=O)NCC(=O)NCC(=O)O` (H-LLGG-OH), the inhibition entry (in the test on Streptococcus pyogenes [1]; in test [2]) was “Active” each time. Moreover, the inhibition result in the test with Streptococcus pyogenes [3] was “inactive”.

For the compound `CC(C)C[C@H](N)C(=O)N1CCC[C@H](NCC(N)=O)C1`, in the test with Streptococcus pyogenes [1], the inhibition result is “Active”. The inhibition result (at Papain (Carica papaya); in test [2]) was “inactive” each time.

Regarding `CCN(CC(N)=O)[C@@H]1CCCN(C(=O)[C@H](CC(C)C)NC(=O)[C@@H](N)CC(C)C)C1`, the inhibition result (with Streptococcus pyogenes [1]; in test [2]) was “Active” in each case.

Take `CC(C)C[C@H](N)C(=O)NCC(=O)N1CCC[C@H](N2CCC[C@H]2C(N)=O)C1`: the inhibition result (in the test with Streptococcus pyogenes [1]; in test [2]) was “Active” each time.

Turning to H-LLGGPS-OH, the inhibition result in the test with Streptococcus pyogenes [3] is “inactive”.

The values are drawn from ChEMBL document CHEMBL2034923, “3-aminopiperidine-based peptide analogues as the first selective noncovalent inhibitors of the bacterial cysteine protease IdeS” (J Med Chem, 2012).
